For orientation: IC50 means the concentration that gives 50% inhibition.

Results on four compounds are retold here after BindingDB's records for doi:10.1016/j.bmc.2018.01.022 (Csic and Universidad De Sevilla, 2018).

Molecules are shown by their SMILES.

One test has as its target T1, Midkine (Homo sapiens, UniProt P21741).
T1 sequence (P21741 whole entry): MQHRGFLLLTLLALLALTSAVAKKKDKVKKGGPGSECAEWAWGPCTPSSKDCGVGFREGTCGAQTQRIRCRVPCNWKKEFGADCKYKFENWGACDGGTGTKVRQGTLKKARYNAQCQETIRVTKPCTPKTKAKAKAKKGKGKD
In words: Inhibition of fluorescein labelled heparin-like hexasaccharide probe binding to recombinant human midkine after 5 mins by fluorescence polarization assay. In short, it runs like this:
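Recombinant human midkine at 63 nM final with 10 nM fluorescein-labelled heparin-like hexasaccharide probe in PBS (10 mM, pH 7.4) plus 0.5% BSA. […] Shaken 5 min in the dark; polarization read at ex 485 / em 535 nm. Triplicate wells averaged, one-site competition fit for IC50. At least three independent experiments.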
(Polarisation of emitted light reports the rotation of a fluorescent probe.)

In test [1] the target is Fibroblast growth factor 2 (Homo sapiens, UniProt P09038). Kind of test: Inhibition of fluorescein labelled heparin-like hexasaccharide probe binding to recombinant human FGF-2 after 5 mins by fluorescence polarization assay. An outline of the steps:
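Competition fluorescence polarization in PBS (10 mM, pH 7.4) with 0.5% BSA final. Recombinant human FGF-2 at 97 nM final, fluorescein-labelled heparin-like hexasaccharide probe at 10 nM final, inhibitor serially diluted, final 25 µM to 12.5 nM. Shaken 5 min in the dark, then read at ex 485 / em 535 nm. Triplicate wells. One-site competitive fit against log concentration gives IC50. Mean ± SD of three independent experiments.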

Fibroblast growth factor 2, sequence (P09038 143-288 limits assumed): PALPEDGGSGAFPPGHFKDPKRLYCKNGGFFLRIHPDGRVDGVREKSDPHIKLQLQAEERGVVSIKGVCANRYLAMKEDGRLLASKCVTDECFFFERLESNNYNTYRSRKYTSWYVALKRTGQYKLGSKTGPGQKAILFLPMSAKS

Consider `COc1ccc(O[C@@H]2O[C@H](COC(=O)CCC(F)(F)C(F)(F)C(F)(F)C(F)(F)C(F)(F)C(F)(F)C(F)(F)C(F)(F)F)[C@@H](O[C@@H]3O[C@H](COS(=O)(=O)O)[C@@H](OS(=O)(=O)O)[C@H](OC(=O)CCC(C)=O)[C@H]3N3C(=O)c4ccccc4C3=O)[C@H](OCc3ccccc3)[C@H]2OC(=O)c2ccccc2)cc1`, for which the IC50 at Midkine was determined as 0.7 µM. For `COc1ccc(O[C@@H]2O[C@H](COC(=O)CCC(F)(F)C(F)(F)C(F)(F)C(F)(F)C(F)(F)C(F)(F)C(F)(F)C(F)(F)F)[C@@H](O[C@@H]3O[C@H](COS(=O)(=O)O)[C@@H](OS(=O)(=O)O)[C@H](O[C@@H]4O[C@H](COC(=O)C(C)(C)C)[C@@H](O[C@@H]5O[C@H](COS(=O)(=O)O)[C@@H](OS(=O)(=O)O)[C@H](OC(=O)CCC(C)=O)[C@H]5N5C(=O)c6ccccc6C5=O)[C@H](OCc5ccccc5)[C@H]4OC(=O)c4ccccc4)[C@H]3N3C(=O)c4ccccc4C3=O)[C@H](OCc3ccccc3)[C@H]2OC(=O)c2ccccc2)cc1`, the results for the half-inhibitory concentration (IC50) (at Midkine; in test [1]) were 0.27 µM and 2.4 µM, respectively. Take `COc1ccc(O[C@@H]2O[C@H](CO)[C@@H](O[C@@H]3O[C@H](COS(=O)(=O)O)[C@@H](OS(=O)(=O)O)[C@H](O)[C@H]3NC(C)=O)[C@H](OCc3ccccc3)[C@H]2O)cc1`: the concentration for half-maximal inhibition (IC50) at Midkine was greater than 250 µM.

Regarding `COc1ccc(O[C@@H]2O[C@H](CO)[C@@H](O[C@@H]3O[C@H](COS(=O)(=O)O)[C@@H](OS(=O)(=O)O)[C@H](O)[C@H]3NC(C)=O)[C@H](O)[C@H]2O)cc1`, the IC50 at Midkine is greater than 250 µM.
